TNAP inh hiacc – human TNAP enzyme inhibitors, primary screen, biochemical, luminescent, high phosphate acceptor level, uHTS; inhibition, % at 20 µM; purified TNAP, CDP-star luminescence, 1 M DEA; Alkaline phosphatase, tissue-nonspecific isozyme (Homo sapiens), P05186; hit rate 0.03% among 200,000; AID 1135, 2008;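 active = over 50% inhibition of tissue-nonspecific alkaline phosphatase at 20 µM in the single-dose screen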
CHT PAM – CHT positive allosteric modulators, primary screen, cell-based, membrane potential dye, choline EC20 | hit rate 0.49% among 310,000 | CHT-expressing cells; hits give high values; LV-AA mutant CHT in HEK293 cells | AID 488977, 2010 | High affinity choline transporter 1 (Homo sapiens), Q9GZV3 | B-score at 10 µM;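 active = initial fluorescence not abnormally high and integrated response B-score, plate-corrected, over 3 SD above library mean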
TNAP act hiacc – TNAP activators at high phosphate acceptor level, primary screen, biochemical, luminescence, uHTS | purified TNAP, CDP-star luminescence, 1 M DEA, 30 min; hits give high values; 0 = EDTA background, 1 = DMSO-only activity | activation factor at 20 µM | 200,000 tested, under 10 active | AID 1136, 2008;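 active = activation factor at least 2 at 20 µM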
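Assay system: human TNAP; Input: enzyme diluted 1/800 final; Reagent: CDP-star luminogenic substrate at 100 µM final; Timing: 30 min, room temperature; Signal: luminescence; Evaluation: TNAP activation factor scaled between EDTA and DMSO control wells.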
CHT inh – inhibitors of human choline transporter CHT; High affinity choline transporter 1 (Homo sapiens), Q9GZV3; CHT-expressing cells, membrane potential dye, choline response; hits give low values; B-score at 10 µM; hit rate 0.86% among 310,000; AID 488975, 2010;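 active = B-score over 3 SD under the library average, and starting fluorescence ratio not unusually high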;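 note: choline stimulus applied at its EC90 after an EC20 pre-addition; B-score computed on integrated fluorescence ratio after choline addition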
TNAP inh noacc – human TNAP enzyme inhibitors, primary screen, biochemical, luminescent, no phosphate acceptor, uHTS | Alkaline phosphatase, tissue-nonspecific isozyme (Homo sapiens), P05186 | purified TNAP, CDP-star luminescence, 30 min | inhibition, % at 20 µM | hit rate 0.26% among 200,000 | AID 1012, 2008;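 active = tissue-nonspecific alkaline phosphatase inhibition above about 50% at 20 µM in the single-dose screen, limit read from the data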
ABCB6 inh 2 – ABCB6 transporter inhibitors, primary screen, K562-ABCB6 cells, flow cytometry, MLPCN library; AID 602162, 2011; K562-ABCB6 porphyrin accumulation, 1 h; hits give low values; fluorescence ratio to DMSO, % at 10 µM; hit rate 0.19% among 360,000;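 active = fluorescence ratio to DMSO below 75%, the collection mean minus 3 SD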;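 note: signal is porphyrin accumulated inside mitochondria; lower ratio means ABCB6 inhibition with less porphyrin fluorescence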
Target sequence (Q9NP58 whole entry, looked up): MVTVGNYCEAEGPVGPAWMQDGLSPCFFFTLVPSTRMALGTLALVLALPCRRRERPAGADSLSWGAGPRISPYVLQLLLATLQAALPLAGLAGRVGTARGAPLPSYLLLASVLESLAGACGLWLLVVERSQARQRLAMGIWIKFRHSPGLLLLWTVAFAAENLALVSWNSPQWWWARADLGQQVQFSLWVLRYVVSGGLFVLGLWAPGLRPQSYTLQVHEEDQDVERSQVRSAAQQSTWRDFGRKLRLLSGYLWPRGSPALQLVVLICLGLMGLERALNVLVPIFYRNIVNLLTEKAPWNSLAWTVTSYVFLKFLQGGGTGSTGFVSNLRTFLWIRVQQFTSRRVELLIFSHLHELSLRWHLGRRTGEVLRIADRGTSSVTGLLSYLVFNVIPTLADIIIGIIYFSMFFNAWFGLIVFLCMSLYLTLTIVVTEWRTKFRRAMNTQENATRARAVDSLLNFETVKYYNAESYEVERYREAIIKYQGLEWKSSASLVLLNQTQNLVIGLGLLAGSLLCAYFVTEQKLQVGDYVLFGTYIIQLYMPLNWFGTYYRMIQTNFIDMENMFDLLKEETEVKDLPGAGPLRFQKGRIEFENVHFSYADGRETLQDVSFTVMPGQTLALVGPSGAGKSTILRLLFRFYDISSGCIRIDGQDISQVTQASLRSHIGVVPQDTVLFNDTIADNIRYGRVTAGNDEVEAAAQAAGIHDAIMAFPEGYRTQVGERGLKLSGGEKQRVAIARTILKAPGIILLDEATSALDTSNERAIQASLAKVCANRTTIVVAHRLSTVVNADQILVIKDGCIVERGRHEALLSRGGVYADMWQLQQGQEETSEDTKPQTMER
CHT block conf – CHT inhibitors, confirmation, cell-based, membrane potential dye, duplicate. shares compounds with CHT inh. CHT-expressing cells, choline membrane potential dye; LV-to-AA substituted CHT, HEK293 cells. CHT activity remaining % of control (hits give low values), % at 10 µM. hit rate 70% among 2,400. AID 493221, 2011;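 active = choline transporter activity left, mean of duplicates at 10 µM, below buffer-only control mean minus 3 SD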;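 note: depolarization triggered by choline at its EC90 following an EC20 pre-addition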
HEK293 CHT ctr – membrane potential effects in parental HEK293, counter-screen for CHT inhibitor project, cell-based, membrane potential dye; shares compounds with CHT inh; choline response; active = decrease or increase beyond buffer ±3SD; membrane potential ratio readout (active if shifted either direction beyond buffer ±3SD; no single direction) at 10 µM; hit rate 4% among 2,400;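 note: parental cells lack the transporter so any hit is non-specific; ratio is peak minus trough fluorescence over baseline after EC90 choline challenge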
Each line names hits and unclear results; the compound was inactive in the other large screens (follow-up assays come after a bar, where shown). Most compounds without a hit are left out; they make up all but 1.4% or so of the library.

O=C(O)CC(NC(=O)C1c2ccccc2Oc2ccccc21)c1ccc(OC2CCCC2)cc1 (configuration not stated)	CHT inh -5.21 | CHT block conf inactive | HEK293 CHT ctr inactive
Cn1c(SCc2ccc(C#N)cc2Cl)nc2ccccc21	CHT inh -11 | CHT block conf 3.8% | HEK293 CHT ctr inactive
COC(=O)c1ccc(OCCN2CCCCCC2)cc1	none
CCCCn1nc2cc(C(=O)N[C@H](C)C3CCCCC3)ccc2c1OCC	CHT inh -11 | CHT block conf 5.4% | HEK293 CHT ctr inactive
CCCC[n+]1c2ccccc2cc2ccccc21	none (no result: TNAP inh hiacc, TNAP act hiacc, TNAP inh noacc)
Cc1cc(OCC(=O)N2CCc3ccccc3C2)c(C)cc1Br	none (no result: TNAP inh hiacc, TNAP act hiacc, TNAP inh noacc)
O=C(NCC(c1cccnc1)N1CCN(c2ccccc2F)CC1)c1cccc(Cl)c1 (configuration not stated)	CHT inh -6.86 | CHT block conf inactive | HEK293 CHT ctr inactive
CCOc1c2ccc(C(=O)NC3CCCc4ccccc43)cc2nn1C (configuration not stated)	none
CSCCCNC(=O)c1ccc(OC2CCN(CCc3ccccc3)CC2)cc1	CHT inh -6 | CHT block conf 51% | HEK293 CHT ctr 4.8
CCOC(=O)c1oc2nc(C)c3c(c2c1N)CC(C)(C)OC3	none
CCOc1ccc(CC(=O)Nc2c3c(nn2C(C)(C)C)CS(=O)(=O)C3)cc1	none (no result: TNAP inh hiacc, TNAP act hiacc, TNAP inh noacc)
Cc1cc(C)n2nc(SCC(=O)NC3CCCCC3)nc2n1	none (no result: TNAP inh hiacc, TNAP act hiacc, TNAP inh noacc)
CCCCn1c(=O)[nH]c(=O)c2c1nc(Cn1ncc(Cl)c(Cl)c1=O)n2CCC	CHT inh -6.14 (no result: TNAP inh hiacc, TNAP act hiacc, TNAP inh noacc) | CHT block conf 52.7% | HEK293 CHT ctr inactive
COc1cc(CC(=O)N2CCN(S(=O)(=O)c3ccc(C)cc3)CC2)cc(OC)c1OC	none (no result: TNAP inh hiacc, CHT PAM, TNAP act hiacc, CHT inh, TNAP inh noacc)
CN1CCN(S(=O)(=O)c2ccc(NC(=O)c3ccc(Br)s3)cc2)CC1	CHT inh -7.72 | CHT block conf 24.5% | HEK293 CHT ctr inactive
C=CCOC(=O)C1=C[C@@H](c2cn(C(C)=O)c3ccccc23)C[C@@H](OCCCCO)O1	CHT inh -5.3 | CHT block conf inactive | HEK293 CHT ctr inactive
CCn1cc(C(=O)N(CCC(C)C)c2c(N)n(Cc3ccccc3)c(=O)[nH]c2=O)c(=O)c2ccc(C)nc21	CHT inh -10 | CHT block conf 50% | HEK293 CHT ctr inactive
O=c1cc(-c2ccc(O)cc2)oc2c(C3O[C@H](CO)[C@@H](O)[C@H](O)[C@H]3O)c(O)cc(O)c12 (some centres not stated)	none (no result: TNAP inh hiacc, TNAP act hiacc, TNAP inh noacc)
CC(=O)NC(c1ccccc1)c1nc(-c2cccs2)cs1 (configuration not stated)	none (no result: TNAP inh hiacc, CHT PAM, TNAP act hiacc, CHT inh, TNAP inh noacc)
O=C(O)C[C@H]1c2ccc(C(F)(F)F)cc2S(=O)(=O)N1Cc1ccccc1	none (no result: TNAP inh hiacc, TNAP act hiacc, TNAP inh noacc)
ON1C(c2ccc(Cl)cc2Cl)N(O)[C@H]2CCCC[C@H]21 (some centres not stated)	none
CCn1cc(C(=O)OC(C)C(=O)Nc2c(C)n(C)n(-c3ccccc3)c2=O)c(=O)c2ccc(C)nc21 (configuration not stated)	none (no result: CHT PAM, CHT inh)
O=C(Oc1cccccc1=O)c1ccccc1	CHT inh -6.88 | CHT block conf inactive | HEK293 CHT ctr inactive
COc1ccc(NC(=O)CN2CCN(S(=O)(=O)N3CCCCCC3)CC2)cc1	none (no result: TNAP inh hiacc, TNAP act hiacc, TNAP inh noacc)
Cn1c(C(=O)NCCN2CCOCC2)cc2c(=O)n(C)c3ccccc3c21	none
CCn1c(SCc2nc(-c3ccccc3)no2)nnc1-c1cccs1	CHT inh -5.5 | CHT block conf 47% | HEK293 CHT ctr inactive
CCOC(=O)c1oc2cc(O)cc(C)c2c(=O)c1-c1cscn1	none
CCOc1ccccc1CNC(=O)c1ccc(NC(=O)C2=C(C)OCCS2)cc1	none (no result: TNAP inh hiacc, TNAP act hiacc, TNAP inh noacc)
CC1CCN(S(=O)(=O)c2ccc3c(c2)N(CC(=O)NCCCN2CCCCC2C)C(=O)CS3)CC1 (configuration not stated)	CHT inh -5.47 (no result: TNAP inh hiacc, TNAP act hiacc, TNAP inh noacc) | CHT block conf 44.5% | HEK293 CHT ctr inactive
O=[N+]([O-])c1cc(Cc2ccccc2)cc(C=Nc2ccc(N3CCOCC3)cc2)c1O	CHT inh -5.86 | CHT block conf 65.9% | HEK293 CHT ctr inactive
O=C(N/N=C/c1ccsc1)c1c[nH]c2ccccc12	CHT inh -7 (no result: TNAP inh hiacc, TNAP act hiacc, TNAP inh noacc) | CHT block conf 69% | HEK293 CHT ctr inactive
O=C(CC(Sc1n[nH]c(-c2ccccc2)n1)c1ccccc1)NCc1ccccc1 (configuration not stated)	none
CN1c2ccccc2C(O)=C(C(=S)Nc2ccc(F)c(Cl)c2)S1(=O)=O	CHT inh -6.4 | CHT block conf 48% | HEK293 CHT ctr inactive
CCCN1CCC(Oc2cccc(C(=O)NCCc3ccccc3)c2)CC1	CHT inh -11 (no result: TNAP inh hiacc, TNAP act hiacc, TNAP inh noacc) | CHT block conf 6.5% | HEK293 CHT ctr inactive
CCCn1nc2cc(C(=O)NCc3ccc(C)cc3)ccc2c1OCC	CHT inh -5.6 | CHT block conf 56% | HEK293 CHT ctr inactive
O=C(Cn1cnnn1)Nc1ccccc1Cc1ccccc1	none (no result: TNAP inh hiacc, TNAP act hiacc, TNAP inh noacc)
CCCc1cc2c(=O)c(-c3cscn3)c(C(=O)OCC)oc2cc1O	CHT inh -5.8 | CHT block conf 28% | HEK293 CHT ctr inactive
O=C(NC12CC3CC(CC(C3)C1)C2)N1CCN(C(=O)c2ccco2)CC1	none
COc1ccc(C(=O)c2ccc(Cl)cc2)cc1	none
O=C1c2ccccc2C(=O)c2c1ccc(C(=O)N1CCCCC1)c2NCCO	none
Cc1c(NC(=O)/C=C/c2cn(-c3ccccc3)nc2-c2ccccc2)c(=O)n(-c2ccccc2)n1C	CHT inh -5.7 | CHT block conf 65% | HEK293 CHT ctr inactive
CCOCCCn1c(SCC(=O)Nc2cccc(S(=O)(=O)NC3=NCCCCC3)c2)nc2ccccc2c1=O	CHT inh -6.39 (no result: TNAP inh hiacc, TNAP act hiacc, TNAP inh noacc) | CHT block conf inactive | HEK293 CHT ctr inactive

Compound activity deposited in PubChem BioAssay by several laboratories.
